Measurements reported in article PMC9289880 (Journal of Medicinal Chemistry, 2022).
Where two headings read alike, the source gives them in different places. *1 amine or outer side, *2 acyl side, *3 side chain or, on linkers, in order; H or OH if unused. Where a SMILES comes first, the peptide text is derived from it. Bridges are numbered along the chain shown (N, C = ends). [ ]: non-standard residue; d: D form. Pro(trans-3-OAllyl) = C=CCO[C@H]1CCN[C@@H]1C(=O)O; Pro(3R-Ph) = O=C(O)[C@H]1NCC[C@@H]1c1ccccc1; Bip = N[C@@H](Cc1ccc(-c2ccccc2)cc1)C(=O)O; Ala(cPent) = N[C@@H](CC1CCCC1)C(=O)O; d(αMeS) = C[C@@](N)(CO)C(=O)O; Ahp(2) = CCCCC[C@H](N)C(=O)O; CH2 = C([*:1])[*:2]

How the values were obtained:
[1] = target: KRAS^G12D (Homo sapiens, UniProt P01116, G12D); assay: SOS-catalyzed guanine nucleotide exchange; assay type: biochemical
Sequence of KRAS^G12D (P01116 1-188 isoform P01116-2 G12D): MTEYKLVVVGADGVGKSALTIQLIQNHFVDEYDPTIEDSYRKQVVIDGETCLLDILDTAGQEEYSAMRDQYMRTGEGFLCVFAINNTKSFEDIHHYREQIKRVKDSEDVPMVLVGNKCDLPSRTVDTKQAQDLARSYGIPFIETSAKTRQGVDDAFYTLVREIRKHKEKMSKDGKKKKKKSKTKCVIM

[2] = system: pERK, AsPC-1 cells; assay: AlphaScreen pERK assay in AsPC-1 cells; assay type: cell-based; details: for IC50: pERK
Summary of the method: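 AsPC-1 cells grown in RPMI 1640 (GlutaMAX, HEPES) with 10% FBS and penicillin/streptomycin. Seeded at 15 000 cells/well and held overnight at 37 °C, 5% CO2, then switched to serum-free medium. Compound dose-response series added acoustically, then incubated 2 and 18 h. Cells washed with DPBS and lysed with protease inhibitors. pERK (615 nm) and total ERK (535 nm) read by AlphaScreen SureFire multiplex. pERK/total ERK ratio fitted to 4-parameter logistic.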

[3] = Cell homogenate stability assay; assay type: in vitro ADME; details: human, HeLa cell homogenate
Summary of the method: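 HeLa cells suspended at 1 × 10^6 cells/mL, probe-sonicated on ice until homogeneous, then frozen at −20 °C until use. Peptides incubated with the homogenate (1 × 10^6 cells/mL equivalent). Loss of parent peptide over increasing time quantified by LC-MS/MS.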

[4] = system: HeLa cells; assay: NanoClick cell permeability assay; assay type: in vitro ADME, Human
[5] = read-out: AlphaScreen (AsPC-1) 18 h IC50, AsPC-1, 18 h
[6] = read-out: AlphaScreen (AsPC-1) 2 h IC50, AsPC-1, 2 h

Row | Structure (SMILES) | IC50 [1] | IC50 [2, 5] | IC50 [2, 6] | further results
1 | C=CCO[C@H]1CCN2C(=O)[C@H](NC(=O)[C@H](CCCNC(=N)N)NC(=O)[C@H](CCCNC(=N)N)NC(C)=O)CSCSC[C@@H](C(=O)N[C@@H](CCCNC(=N)N)C(=O)N[C@@H](CCCNC(=N)N)C(N)=O)NC(=O)[C@H](CCCCC)NC(=O)[C@@H]3CCCN3C(=O)[C@H](CC(=O)O)NC(=O)[C@H](Cc3ccc(O)cc3)NC(=O)[C@H](CO)NC(=O)[C@H]([C@@H](C)CC)NC(=O)[C@H](Cc3ccc(-c4ccccc4)cc3)NC(=O)[C@H](CC(C)C)NC(=O)[C@H]12 [5-04, Ac-RR-cyclo(c(methylene)-Prot3OAl-L-Bip-ISYDP-Ahp-C)-RR-NH2] (Ac-RR[dC][Pro(trans-3-OAllyl)]L[Bip]ISYDP[Ahp(2)]CRR-NH2; linker 3-13 via CH2) | < 0.001 µM | > 50 µM |  | 
2 | CC[C@H](C)[C@@H]1NC(=O)[C@H](Cc2ccc(-c3ccccc3)cc2)NC(=O)[C@H](CC(C)C)NC(=O)[C@@H]2CCCN2C(=O)[C@@H](NC(=O)[C@H](CCCNC(=N)N)NC(=O)[C@H](CCCNC(=N)N)NC(C)=O)CSSC[C@@H](C(=O)N[C@@H](CCCNC(=N)N)C(=O)N[C@@H](CCCNC(=N)N)C(N)=O)NC(=O)[C@H](C(C)C)NC(=O)[C@@H]2CCCN2C(=O)[C@H](CC(=O)O)NC(=O)[C@H](Cc2ccc(O)cc2)NC(=O)[C@H](CO)NC1=O [peptide 1-09, Ac-RR-cyclo(CPL-Bip-ISYDPVC)-RR-NH2] (Ac-RRCPL[Bip]ISYDPVCRR-NH2; disulfide 3-13) |  |  |  | fold improvement in SOS potency over reference 2 (KRpep-2) [1]: 8 fold
3 | CC[C@H](C)[C@@H]1NC(=O)[C@H](Cc2ccc(-c3ccccc3)cc2)NC(=O)[C@H](CC(C)C)NC(=O)[C@@H]2[C@@H](c3ccccc3)CCN2C(=O)[C@H](NC(=O)[C@@H](CCCNC(=N)N)NC(=O)[C@@H](CCCNC(=N)N)NC(=O)[C@H](CCCCN=[N+]=[N-])NC(C)=O)CSCSC[C@@H](C(=O)N[C@H](CCCNC(=N)N)C(=O)N[C@H](CCCNC(=N)N)C(N)=O)NC(=O)[C@H](C(C)C)NC(=O)[C@@H]2CCCN2C(=O)[C@H](CC(=O)O)NC(=O)[C@H](Cc2ccc(O)cc2)NC(=O)[C@](C)(CO)NC1=O [peptide 9, Ac-Lys(N3)-rr-cyclo(c(methylene)-Prot3Ph-L-Bip-I-aMeS-YDPVC)-rr-NH2] | < 0.001 µM | 6.8 µM | 6.2 µM | half-life at 1 µM [3]: > 6.2 h; EC50 ([4]; read-out: NanoClick (HeLa) 4 h EC50, 4 h): 1.49 µM; EC50 ([4]; read-out: NanoClick (HeLa) 18 h EC50, 18 h): 0.148 µM; EC50 ([4]; read-out: NanoClick permeability EC50 at 4 h, 4 h): 1.5 µM; EC50 ([4]; read-out: NanoClick permeability EC50 at 18 h, 18 h): 0.15 µM
4 | CC(=O)N[C@@H](CCCNC(=N)N)C(=O)N[C@@H](CCCNC(=N)N)C(=O)N[C@H]1CSSC[C@@H](C(=O)N[C@@H](CCCNC(=N)N)C(=O)N[C@@H](CCCNC(=N)N)C(N)=O)NC(=O)[C@H](C(C)C)NC(=O)[C@@H]2CCCN2C(=O)[C@H](CC(=O)O)NC(=O)[C@H](Cc2ccc(O)cc2)NC(=O)[C@H](CO)NC(=O)[C@H](CC2CCCC2)NC(=O)[C@H](Cc2ccc(-c3ccccc3)cc2)NC(=O)[C@H](CC(C)C)NC(=O)[C@@H]2CCCN2C1=O [1-11, Ac-RR-cyclo(CPL-Bip-cPeA-SYDPVC)-RR-NH2] (Ac-RRCPL[Bip][Ala(cPent)]SYDPVCRR-NH2; disulfide 3-13) | > 11.1 µM |  |  | 
5 | CC[C@H](C)[C@@H]1NC(=O)[C@H](Cc2ccc(O)cc2)NC(=O)[C@H](CC(C)C)NC(=O)[C@@H]2CCCN2C(=O)[C@H](NC(=O)[C@@H](CCCNC(=N)N)NC(=O)[C@@H](CCCNC(=N)N)NC(=O)[C@H](CCCCN=[N+]=[N-])NC(C)=O)CSCSC[C@@H](C(=O)N[C@H](CCCNC(=N)N)C(=O)N[C@H](CCCNC(=N)N)C(N)=O)NC(=O)[C@H](C(C)C)NC(=O)[C@@H]2CCCN2C(=O)[C@H](CC(=O)O)NC(=O)[C@H](Cc2ccc(O)cc2)NC(=O)[C@H](CO)NC1=O [peptide 10] |  |  |  | NanoClick permeability at 4 h, in words ([4]; 4 h): no permeability; NanoClick permeability at 18 h, in words ([4]; 18 h): very limited permeability
6 | CC[C@@H](C)[C@H]1NC(=O)[C@H](Cc2ccc(-c3ccccc3)cc2)NC(=O)[C@H](CC(C)C)NC(=O)[C@@H]2[C@@H](c3ccccc3)CCN2C(=O)[C@H](NC(=O)[C@@H](CCCNC(=N)N)NC(=O)[C@@H](CCCNC(=N)N)NC(C)=O)CSCSC[C@@H](C(=O)N[C@H](CCCNC(=N)N)C(=O)N[C@H](CCCNC(=N)N)C(N)=O)NC(=O)[C@H](C(C)C)NC(=O)[C@@H]2CCCN2C(=O)[C@H](CC(=O)O)NC(=O)[C@H](Cc2ccc(O)cc2)NC(=O)[C@@](C)(CO)NC1=O [peptide 8, Ac-rr-cyclo(c(methylene)-Prot3Ph-L-Bip-i-aMeS-YDPVC)-rr-NH2] (Ac-[dR][dR][dC][Pro(3R-Ph)]L[Bip][dI][d(αMeS)]YDPVC[dR][dR]-NH2; linker 3-13 via CH2) |  |  |  | SOS GNE potency / binding, in words [1]: no response; cellular (pERK) activity, in words ([2]; AsPC-1): no cellular activity
7 | CC[C@H](C)[C@@H]1NC(=O)[C@H](Cc2ccc(-c3ccccc3)cc2)NC(=O)[C@H](CC(C)C)NC(=O)[C@@H]2[C@@H](c3ccccc3)CCN2C(=O)[C@@H](NC(=O)[C@H](CCCNC(=N)N)NC(=O)[C@H](CCCNC(=N)N)NC(C)=O)CSSC[C@@H](C(=O)N[C@@H](CCCNC(=N)N)C(=O)N[C@@H](CCCNC(=N)N)C(N)=O)NC(=O)[C@H](C(C)C)NC(=O)[C@@H]2CCCN2C(=O)[C@H](CC(=O)O)NC(=O)[C@H](Cc2ccc(O)cc2)NC(=O)[C@H](CO)NC1=O [peptide 3-09, Ac-RR-cyclo(C-Prot3Ph-L-Bip-ISYDPVC)-RR-NH2] (Ac-RRC[Pro(3R-Ph)]L[Bip]ISYDPVCRR-NH2; disulfide 3-13) |  |  |  | fold improvement in SOS potency over reference peptide 1-09 [1]: 7 fold
8 | C=CCO[C@H]1CCN2C(=O)[C@H](NC(=O)[C@H](CCCNC(=N)N)NC(=O)[C@H](CCCNC(=N)N)NC(C)=O)CSCSC[C@@H](C(=O)N[C@@H](CCCNC(=N)N)C(=O)N[C@@H](CCCNC(=N)N)C(N)=O)NC(=O)[C@H](C(C)C)NC(=O)[C@@H]3CCCN3C(=O)[C@H](CC(=O)O)NC(=O)[C@H](Cc3ccc(O)cc3)NC(=O)[C@H](CO)NC(=O)[C@H]([C@@H](C)CC)NC(=O)[C@H](Cc3ccc(-c4ccccc4)cc3)NC(=O)[C@H](CC(C)C)NC(=O)[C@H]12 [5-02, Ac-RR-cyclo(c(methylene)-Prot3OAl-L-Bip-ISYDPVC)-RR-NH2] (Ac-RR[dC][Pro(trans-3-OAllyl)]L[Bip]ISYDPVCRR-NH2; linker 3-13 via CH2) | < 0.001 µM | > 50 µM | 28 µM | 
9 | CC[C@H](C)[C@@H]1NC(=O)[C@H](Cc2ccc(-c3ccccc3)cc2)NC(=O)[C@H](COC)NC(=O)[C@@H]2CCCN2C(=O)[C@@H](NC(=O)[C@H](CCCNC(=N)N)NC(=O)[C@H](CCCNC(=N)N)NC(C)=O)CSSC[C@@H](C(=O)N[C@@H](CCCNC(=N)N)C(=O)N[C@@H](CCCNC(=N)N)C(N)=O)NC(=O)[C@H](C(C)C)NC(=O)[C@@H]2CCCN2C(=O)[C@H](CC(=O)O)NC(=O)[C@H](Cc2ccc(O)cc2)NC(=O)[C@H](CO)NC1=O [3-02, Ac-RR-cyclo(CP-SerOMe-Bip-ISYDPVC)-RR-NH2] (Ac-RRCPS(Me)[Bip]ISYDPVCRR-NH2; disulfide 3-13) | 1.13 µM |  |  | 
10 | C=CCO[C@H]1CCN2C(=O)[C@@H](NC(=O)[C@H](CCCNC(=N)N)NC(=O)[C@H](CCCNC(=N)N)NC(C)=O)CSSC[C@@H](C(=O)N[C@@H](CCCNC(=N)N)C(=O)N[C@@H](CCCNC(=N)N)C(N)=O)NC(=O)[C@H](C(C)C)NC(=O)[C@@H]3CCCN3C(=O)[C@H](CC(=O)O)NC(=O)[C@H](Cc3ccc(O)cc3)NC(=O)[C@H](CO)NC(=O)[C@H]([C@@H](C)CC)NC(=O)[C@H](Cc3ccc(-c4ccccc4)cc3)NC(=O)[C@H](CC(C)C)NC(=O)[C@H]12 [3-05, Ac-RR-cyclo(C-Prot3OAl-L-Bip-ISYDPVC)-RR-NH2] (Ac-RRC[Pro(trans-3-OAllyl)]L[Bip]ISYDPVCRR-NH2; disulfide 3-13) | 0.001 µM |  |  | fold improvement in SOS potency over reference peptide 1-09 [1]: 7 fold
11 | CC[C@H](C)[C@@H]1NC(=O)[C@H](Cc2ccc(-c3ccccc3)cc2)NC(=O)[C@H](CC(C)C)NC(=O)[C@@H]2[C@@H](c3ccccc3)CCN2C(=O)[C@H](NC(=O)[C@H](CCCNC(=N)N)NC(=O)[C@H](CCCNC(=N)N)NC(C)=O)CSCSC[C@@H](C(=O)N[C@@H](CCCNC(=N)N)C(=O)N[C@@H](CCCNC(=N)N)C(N)=O)NC(=O)[C@H](C(C)C)NC(=O)[C@@H]2CCCN2C(=O)[C@H](CC(=O)O)NC(=O)[C@H](Cc2ccc(O)cc2)NC(=O)[C@H](CO)NC1=O [peptide 5-01, Ac-RR-cyclo(c(methylene)-Prot3Ph-L-Bip-ISYDPVC)-RR-NH2] (Ac-RR[dC][Pro(3R-Ph)]L[Bip]ISYDPVCRR-NH2; linker 3-13 via CH2) | < 0.001 µM | 33 µM | 3.3 µM | half-life at 1 µM [3]: > 6.2 h
12 | CCCCC[C@@H]1NC(=O)[C@@H]2CCCN2C(=O)[C@H](CC(=O)O)NC(=O)[C@H](Cc2ccc(O)cc2)NC(=O)[C@H](CO)NC(=O)[C@H]([C@@H](C)CC)NC(=O)[C@H](Cc2ccc(-c3ccccc3)cc2)NC(=O)[C@H](CC(C)C)NC(=O)[C@@H]2[C@@H](c3ccccc3)CCN2C(=O)[C@H](NC(=O)[C@H](CCCNC(=N)N)NC(=O)[C@H](CCCNC(=N)N)NC(C)=O)CSCSC[C@@H](C(=O)N[C@@H](CCCNC(=N)N)C(=O)N[C@@H](CCCNC(=N)N)C(N)=O)NC1=O [5-03, Ac-RR-cyclo(c(methylene)-Prot3Ph-L-Bip-ISYDP-Ahp-C)-RR-NH2] (Ac-RR[dC][Pro(3R-Ph)]L[Bip]ISYDP[Ahp(2)]CRR-NH2; linker 3-13 via CH2) | < 0.001 µM | 29 µM | 6.8 µM | half-life at 1 µM [3]: > 6.2 h
